Test results reported in article PMC8520056 (Asian Journal of Pharmaceutical Sciences, 2021).
≈ marks a conversion by molar mass, not a printed value. Each block holds one compound with its values, some of them ahead of it.

Legend:
[1] = Saturated solubility of AG-CDs binary formulations; format: physicochemical; settings: distilled water
Outline: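 Binary complexes were made by grinding. γ-CD was dissolved in distilled water, compound added at 1:1 or 1:2 molar ratio, and the mix ground 2 h to a paste. The paste was dried at 50 °C under vacuum, pulverised and passed through an 80-mesh sieve.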

[2] = Dissolution study; format: physicochemical; settings: different pH media, 150 mg AG in 1000 ml, 75 rpm, 37 °C, up to 60 min
Outline: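 USP-type paddle method (Ch.P 2015 Apparatus II) at 75 rpm and 37 ± 0.5 °C. Medium was 1000 ml of distilled water, 0.1 mol/l HCl, pH 6.8 phosphate buffer or 1% SDS. Pure compound or formulations were added at 150 mg compound-equivalent. Aliquots were drawn at 5, 10, 15, 20, 30, 45 and 60 min and replaced with fresh medium. Samples were filtered through 0.45 µm and assayed by HPLC.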

[3] = Transwell transport study in MDCK-MDR1 monolayer; format: in vitro ADME, canine; settings: dog
Outline: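 MDCK-MDR1 cells were seeded at 5 × 10^5 cells/well on 0.4 µm polycarbonate inserts and cultured 7 d; medium was changed every other day, then daily after day 4. Only monolayers with TEER above 140 ohms were used. Monolayers were equilibrated 30 min in HBSS at 37 °C. […] Receiver samples were taken at 15–120 min for HPLC. Papp = (ΔR/Δt)/(S·C0), with S 4.71 cm2; the efflux ratio was calculated from Papp.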

[4] = In vivo pharmacokinetic study after oral administration; parameters: species or system Sprague-Dawley rats; settings: male, Sprague-Dawley, rat, plasma, 40 mg/kg
[5] = Physiologically based absorption modeling; parameters: species or system rat
[6] = cited from earlier work
[7] = system: MDCK-MDR1 cells; experiment: Cellular uptake of AG with P-gp inhibitors; format: cell-based, canine; settings: 100 µM AG, 200 µM γ-CD, 1% P-gp inhibitor, 37 °C, 90 min
Outline: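 MDCK-MDR1 cells were grown in DMEM with 10% heat-inactivated FBS and 1% penicillin/streptomycin at 37 °C, 5% CO2. Cells were seeded at 5 × 10^5 cells/well and left to adhere overnight. At 80% confluence they were exposed for 90 min at 37 °C to 100 µM test compound, with or without 200 µM γ-CD plus 1% Tween 80, TPGS, P407 or Cremophor EL. Cells were washed three times in ice-cold PBS, lysed in 1% Triton X-100, and intracellular compound was measured by HPLC. […] Triplicates, mean ± SD.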

[8] = three-compartment model fitted to 5 mg/kg i.v. data of ref 35

solubility [1]: 74.6 µg/mL (≈ 213 µM)
AG released (dissolution) [2]: 17%
Papp A→B at 120 min, 20 µM [3]: 0.47 ± 0.04 ×10⁻⁶ cm/s
Papp B→A at 120 min, 20 µM [3]: 4.9 ± 0.05 ×10⁻⁶ cm/s
efflux ratio at 120 min, 20 µM [3]: 10.4
AUC(0-inf) [4]: 426 ± 76.8 ng·h/mL
AUC(0-t) [4]: 351 ± 56.5 ng·h/mL
Cmax [4]: 57.8 ± 14.8 ng/mL
Tmax [4]: 1.33 ± 0.52 h
half-life [4]: 583 ± 82.8 min
k el [4]: 2e-05 s⁻¹
Dissolution rate (constant) ([5]; fitted to dissolution test result, pH 6.8 PBS): 8.87 mL/h/mg
Central (compartment volume) [5, 8]: 1460 mL
K10 [5, 8]: 0.7518 h⁻¹
K12 [5, 8]: 1.29 h⁻¹
K13 [5, 8]: 4.5125 h⁻¹
K21 [5, 8]: 0.27 h⁻¹
K31 [5, 8]: 7.0938 h⁻¹
Periperal_2 (compartment volume) [5, 8]: 1000 mL
Peripheral_1 (compartment volume) [5, 8]: 6000 mL
Compound: C=C1CC[C@@H]2[C@](C)(CO)[C@H](O)CC[C@@]2(C)[C@@H]1C/C=C1/C(=O)OC[C@H]1O [AG, Andrographolide]
Unbound fraction (plasma) [6]: 0.35

Compound: D-α-Tocopherol polyethylene glycol succinate [TPGS]
Cellular uptake of AG [7]: 1.04 nmol/mg protein
